Results published in article PMC3583018 (Synapse (New York, N.Y.), 2010).
Values joined by “and” are separate entries in the source; they are usually repeats but may differ in a detail not shown here. Identical values can stand only once. Like-named read-outs stand apart in the source and are kept apart here. Values belong to the compound of their own block, whether it stands above or below them.

Experiments:
D2 plus D3 receptors [1] = assay type: binding, Sprague-Dawley rat; details: rat striatum, n = 30
Procedure, shortened: (§1)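 Brains from male rhesus monkey (5 kg, 6 years) and male Sprague-Dawley rats (~500 g, 5 months) were flash frozen, and 20 μm coronal sections were cut. Sections were incubated 30 min with 4 nM tritiated test radioligand or 10 nM [3H]raclopride, ±1 μM S(−)-eticlopride for nonspecific binding. Sections were rinsed five times in ice-cold buffer, then imaged 24 h on a gaseous beta imager and calibrated against tritium standards. Reported as mean ± S.E.M (monkey n = 8, rat n = 30).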

D2 plus D3 receptors [2] = assay type: binding, rhesus monkey; details: n = 8; for B2 apparent receptor binding density: 10 nM radioligand; for B1 apparent receptor binding density: 4 nM radioligand
Procedure, shortened: as §1

D2 receptors [3] = test: Fractional receptor occupancy from saturation binding isotherm; details: rat striatum; for receptors labeled: derived from saturation binding isotherm
Procedure, shortened: (§2)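 Computed occupancy fractions for rat striatum D2 or D3 receptors use the mass-action isotherm B/Bmax = L/(L+Kd). L is 4 nM for the tritiated test radioligand and 10 nM for tritiated raclopride. Kd values come from saturation binding to rat D2L/D3 receptors expressed in Sf9 cell membranes. The test radioligand Kd was taken from earlier work.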

D2 receptors [4] = test: Fractional receptor occupancy from saturation binding isotherm; details: monkey striatum; for receptors labeled: derived from saturation binding isotherm
Procedure, shortened: (§3)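 Calculated rather than measured: the fraction of D2 or D3 receptors occupied in monkey striatum comes from B/Bmax = L/(L+Kd). L is 4 nM for the tritiated test radioligand or 10 nM for tritiated raclopride. Kd values are from saturation binding to cloned human D2L/D3 receptors expressed in HEK cells. The test radioligand Kd values were taken from earlier work.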

D3 receptors [5] = test: Fractional receptor occupancy from saturation binding isotherm; details: rat striatum; for receptors labeled: derived from saturation binding isotherm
Procedure, shortened: as §2

human hD3 receptors [6] = target: T1, human hD3 receptors (Homo sapiens, UniProt P35462); test: Saturation; details: hD3 in HEK cells, saturation binding, mean ± S.E.M n = 3
T1 sequence (P35462 whole entry): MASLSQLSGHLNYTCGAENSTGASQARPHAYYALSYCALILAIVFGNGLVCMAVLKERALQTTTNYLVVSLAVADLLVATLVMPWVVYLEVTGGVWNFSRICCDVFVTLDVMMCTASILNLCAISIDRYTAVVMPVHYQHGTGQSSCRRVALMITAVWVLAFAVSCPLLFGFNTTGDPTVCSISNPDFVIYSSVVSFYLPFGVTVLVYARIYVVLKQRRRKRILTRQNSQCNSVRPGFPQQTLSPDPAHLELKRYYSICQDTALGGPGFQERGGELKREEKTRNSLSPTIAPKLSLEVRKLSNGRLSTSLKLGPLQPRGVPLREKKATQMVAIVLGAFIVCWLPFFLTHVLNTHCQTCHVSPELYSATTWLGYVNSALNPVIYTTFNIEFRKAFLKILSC

D3 receptors [7] = test: Fractional receptor occupancy from saturation binding isotherm; details: monkey striatum; for receptors labeled: derived from saturation binding isotherm
Procedure, shortened: as §3

rat rD3 receptors [8] = target: T2, rat rD3 receptors (Rattus norvegicus, UniProt P19020); test: Saturation; details: rD3 in Sf9 cells, saturation binding, mean ± S.E.M n = 3
T2 sequence (P19020 whole entry): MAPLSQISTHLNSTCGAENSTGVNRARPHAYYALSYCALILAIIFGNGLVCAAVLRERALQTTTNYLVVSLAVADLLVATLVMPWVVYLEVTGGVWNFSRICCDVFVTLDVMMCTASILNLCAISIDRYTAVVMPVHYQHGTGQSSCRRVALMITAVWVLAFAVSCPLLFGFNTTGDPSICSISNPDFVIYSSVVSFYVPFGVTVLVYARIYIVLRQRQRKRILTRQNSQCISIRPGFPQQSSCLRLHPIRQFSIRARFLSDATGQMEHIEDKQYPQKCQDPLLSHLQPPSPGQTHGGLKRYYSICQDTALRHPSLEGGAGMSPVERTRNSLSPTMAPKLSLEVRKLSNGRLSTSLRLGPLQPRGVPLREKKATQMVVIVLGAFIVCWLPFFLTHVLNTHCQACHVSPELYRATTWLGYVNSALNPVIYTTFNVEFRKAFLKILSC

human hD3 receptors [9] = target: T1, human hD3 receptors; details: cited from earlier work
D3 receptors [10] = target: D3 receptors (Rattus norvegicus, UniProt P19020); test: Scatchard analysis of autoradiography binding to rat brain sections; parameters: species or system Sprague-Dawley rat
D3 receptors (Rattus norvegicus, UniProt P19020), sequence (P19020 whole entry): as above

rat rD2L receptors = rat rD2L receptors (Rattus norvegicus, UniProt P61169); details: rD2L in Sf9 cells, saturation binding, mean ± S.E.M n = 3; ref Xu et al. (2009); cited from earlier work
rat rD2L receptors, sequence (P61169 whole entry): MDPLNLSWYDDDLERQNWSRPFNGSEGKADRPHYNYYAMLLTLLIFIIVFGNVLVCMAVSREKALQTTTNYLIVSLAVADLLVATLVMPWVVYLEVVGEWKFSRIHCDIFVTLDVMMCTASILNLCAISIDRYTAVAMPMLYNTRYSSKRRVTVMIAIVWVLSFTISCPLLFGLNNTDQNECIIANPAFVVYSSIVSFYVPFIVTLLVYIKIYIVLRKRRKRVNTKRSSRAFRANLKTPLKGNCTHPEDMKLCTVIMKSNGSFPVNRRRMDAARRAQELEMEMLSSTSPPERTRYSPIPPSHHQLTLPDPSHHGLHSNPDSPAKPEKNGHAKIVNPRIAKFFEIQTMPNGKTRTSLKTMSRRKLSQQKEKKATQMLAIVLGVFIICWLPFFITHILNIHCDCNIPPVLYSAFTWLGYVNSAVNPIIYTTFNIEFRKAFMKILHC

human hD2L receptors = human hD2L receptors (Homo sapiens, UniProt P14416); details: hD2L in HEK cells, saturation binding, mean ± S.E.M n = 3; ref Xu et al. (2009); cited from earlier work
human hD2L receptors, sequence (P14416 whole entry): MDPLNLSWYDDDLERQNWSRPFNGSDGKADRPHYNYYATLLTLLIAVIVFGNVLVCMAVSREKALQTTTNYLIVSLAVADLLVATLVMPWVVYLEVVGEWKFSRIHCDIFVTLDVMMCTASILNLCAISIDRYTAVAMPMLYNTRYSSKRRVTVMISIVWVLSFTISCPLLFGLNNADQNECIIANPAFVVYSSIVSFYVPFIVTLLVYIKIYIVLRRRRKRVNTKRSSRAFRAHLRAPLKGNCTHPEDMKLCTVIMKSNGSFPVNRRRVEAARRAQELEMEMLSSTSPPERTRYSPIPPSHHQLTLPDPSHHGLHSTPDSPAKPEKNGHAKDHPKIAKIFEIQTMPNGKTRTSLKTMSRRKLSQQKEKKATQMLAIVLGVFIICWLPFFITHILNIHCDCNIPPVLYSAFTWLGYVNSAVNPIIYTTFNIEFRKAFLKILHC

rat rD3 receptors [11] = target: T2, rat rD3 receptors; details: cited from earlier work
[12] = 10 nM, from Eq. 2 with Kd of Table I
[13] = 4 nM, from Eq. 2 with Kd of Table I

Compound: CCN1CCC[C@H]1CNC(=O)c1c(O)c(Cl)cc(Cl)c1OC (racemic) [[^3H]raclopride, reference compound]
B2 apparent receptor binding density (D2 plus D3 receptors [1]; 10 nM radioligand): 145 fmol/mg tissue and 145 ± 4 fmol/mg tissue
B2 apparent receptor binding density (D2 plus D3 receptors [2]; rhesus caudate): 318 fmol/mg tissue and 318 ± 17 fmol/mg tissue
B2 apparent receptor binding density (D2 plus D3 receptors [2]; rhesus putamen): 345 fmol/mg tissue and 345 ± 23 fmol/mg tissue
receptors labeled (D2 receptors [3]; 10 nM): 60%
a2, receptor occupancy fraction (D2 receptors [3]; [12]): 0.6
receptors labeled (D2 receptors [4]; 10 nM): 86%
a2, receptor occupancy fraction (D2 receptors [4]; [12]): 0.86
receptors labeled (D3 receptors [5]; 10 nM): 37%
b2, receptor occupancy fraction (D3 receptors [5]; [12]): 0.37
Kd (human hD3 receptors [6]): 18 ± 1 nM
receptors labeled (D3 receptors [7]; 10 nM): 36%
b2, receptor occupancy fraction (D3 receptors [7]; [12]): 0.36
Kd (rat rD3 receptors [8]): 17.1 ± 1.7 nM

receptors labeled (D2 receptors [3]; 4 nM): 2%
a1, receptor occupancy fraction (D2 receptors [3]; [13]): 0.02
receptors labeled (D2 receptors [4]; 4 nM): 5%
a1, receptor occupancy fraction (D2 receptors [4]; [13]): 0.05
receptors labeled (D3 receptors [5]; 4 nM): 50%
b1, receptor occupancy fraction (D3 receptors [5]; [13]): 0.5
Kd (D3 receptors [10]): 3.4 nM
receptors labeled (D3 receptors [7]; 4 nM): 78%
b1, receptor occupancy fraction (D3 receptors [7]; [13]): 0.78
Compound: COc1ccccc1N1CCN(CCCCNC(=O)c2ccc(N(C)C)cc2)CC1 [[^3H]WC-10, 4-(dimethylamino)-N-(4-(4-(2-methoxyphenyl)piperazin-1-yl)butyl)benzamide]
B1 apparent receptor binding density (D2 plus D3 receptors [1]; 4 nM radioligand): 38 fmol/mg tissue and 38 ± 2 fmol/mg tissue
B1 apparent receptor binding density (D2 plus D3 receptors [2]; rhesus anterior caudate): 125 fmol/mg tissue and 125 ± 3 fmol/mg tissue
B1 apparent receptor binding density (D2 plus D3 receptors [2]; rhesus putamen): 141 fmol/mg tissue and 141 ± 4 fmol/mg tissue
Kd (human hD3 receptors [9]; hD3 in HEK cells, saturation binding, mean ± S.E.M n = 3, ref Xu et al. (2009)): 1.2 nM and 1.16 nM
D2L/D3 (Kd ratio) (human hD3 receptors [9]; human receptors in HEK cells, ref Xu et al. (2009)): 65.5
fold higher affinity to human HEK D3 than to HEK D2L receptors (human hD3 receptors [9]; ref Xu et al., 2009): 66 fold
Kd (rat rD2L receptors): 158 ± 8.3 nM
Kd (human hD2L receptors): 76 ± 4 nM
Kd (rat rD3 receptors [11]; rD3 in Sf9 cells, saturation binding, mean ± S.E.M n = 3, ref Xu et al. (2009)): 3.9 nM and 3.94 nM
D2L/D3 (Kd ratio) (rat rD3 receptors [11]; rat receptors in Sf9 cells, ref Xu et al. (2009)): 40.1
fold higher affinity to rat Sf9 rD3 than to rat Sf9 rD2L receptors (rat rD3 receptors [11]; ref Xu et al., 2009): 40 fold
fold lower affinity to rat Sf9 rD3 than to human HEK D3 receptors (rat rD3 receptors [11]; ref Xu et al., 2009): 3 fold
